# Assay results as given in ChEMBL document CHEMBL1139360, “Mechanism of p300 specific histone acetyltransferase inhibition by small molecules” (J Med Chem, 2009).
# How the values were obtained:
# [1] = biological target: Histone acetyltransferase KAT2B (Homo sapiens) (UniProt Q92831); test: Inhibition of HAT PCAF relative to control; set-up: scale not given: the % may be the effect or the level left
# Method in brief: (§1)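 Filter-binding HAT assay with PCAF, purified HeLa core histones and ³H-acetyl-CoA, run at increasing inhibitor concentrations. Activity compared with a DMSO solvent control.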
# [2] = biological target: T1, Histone acetyltransferase p300 (Homo sapiens, UniProt Q09472); test: Binding affinity to HAT p300 catalytic domain by isothermal titration calorimetry
# Method in brief: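 ITC at 20 °C. Ligand at 30–35 μM injected into 3 μM p300 HAT domain in 20 mM Tris-HCl pH 7.5, 0.2 mM EDTA, 100 mM KCl. 35 injections, 2 min apart; the first 1 μL injection was discarded. Ligand-into-buffer and buffer-into-buffer blanks were subtracted, and data fitted to a one-set-of-sites model.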
# [3] = biological target: T1, Histone acetyltransferase p300; test: Inhibition of HAT p300 catalytic domain assessed as drug-induced alteration of protein tertiary structure at 2.5 uM by Stern-Volmer plot; set-up: scale not given: the % may be the effect or the level left
# Method in brief: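 p300 HAT domain (1.2 μM) preincubated 2 min at room temperature with 2.5 μM inhibitor in 20 mM Tris-HCl pH 7.5, 0.2 mM EDTA, 100 mM KCl. Acrylamide added stepwise; fluorescence read at 340 nm (excitation 295 nm) at 20 °C. Ksv taken from a Stern–Volmer plot and tryptophan accessibility from a modified Stern–Volmer plot.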
# [4] = biological target: T1, Histone acetyltransferase p300; test: Binding affinity to HAT p300 catalytic domain by fluorometric titration
# Method in brief: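 p300 HAT domain (aa 1284–1673, 6His, from E. coli BL21(DE3) co-expressing SirT2), 1.2 μM, titrated with ligand in 20 mM Tris-HCl pH 7.5, 0.2 mM EDTA, 100 mM KCl. Tryptophan emission read at 340 nm (excitation 295 nm). Kd obtained by nonlinear least-squares fit; ΔFmax taken from a double-reciprocal plot.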
# [5] = biological target: T1, Histone acetyltransferase p300; test: Inhibition of HAT p300 catalytic domain activity expressed in Escherichia coli BL21 (DE3) co-transformed with human SirT2 by fluorography/autoradiography assay
# [6] = biological target: T1, Histone acetyltransferase p300; test: Inhibition of HAT p300 catalytic domain
# [7] = biological target: Histone acetyltransferase KAT2B (Homo sapiens) (UniProt Q92831); test: Inhibition of HAT PCAF up to 10 uM after 2 mins in absence of acetyl-CoA; set-up: scale not given: the % may be the effect or the level left
# Method in brief: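 PCAF preincubated with inhibitor at 10 μM without acetyl-CoA over a time course, then assayed for HAT activity on purified HeLa core histones in triplicate. Activity compared with a DMSO control.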
# [8] = biological target: Histone acetyltransferase KAT2B (Homo sapiens) (UniProt Q92831); test: Inhibition of HAT PCAF up to 40 uM relative to control; set-up: scale not given: the % may be the effect or the level left; method in brief: as §1
# Histone acetyltransferase KAT2B (Homo sapiens), sequence (Q92831 whole entry, looked up): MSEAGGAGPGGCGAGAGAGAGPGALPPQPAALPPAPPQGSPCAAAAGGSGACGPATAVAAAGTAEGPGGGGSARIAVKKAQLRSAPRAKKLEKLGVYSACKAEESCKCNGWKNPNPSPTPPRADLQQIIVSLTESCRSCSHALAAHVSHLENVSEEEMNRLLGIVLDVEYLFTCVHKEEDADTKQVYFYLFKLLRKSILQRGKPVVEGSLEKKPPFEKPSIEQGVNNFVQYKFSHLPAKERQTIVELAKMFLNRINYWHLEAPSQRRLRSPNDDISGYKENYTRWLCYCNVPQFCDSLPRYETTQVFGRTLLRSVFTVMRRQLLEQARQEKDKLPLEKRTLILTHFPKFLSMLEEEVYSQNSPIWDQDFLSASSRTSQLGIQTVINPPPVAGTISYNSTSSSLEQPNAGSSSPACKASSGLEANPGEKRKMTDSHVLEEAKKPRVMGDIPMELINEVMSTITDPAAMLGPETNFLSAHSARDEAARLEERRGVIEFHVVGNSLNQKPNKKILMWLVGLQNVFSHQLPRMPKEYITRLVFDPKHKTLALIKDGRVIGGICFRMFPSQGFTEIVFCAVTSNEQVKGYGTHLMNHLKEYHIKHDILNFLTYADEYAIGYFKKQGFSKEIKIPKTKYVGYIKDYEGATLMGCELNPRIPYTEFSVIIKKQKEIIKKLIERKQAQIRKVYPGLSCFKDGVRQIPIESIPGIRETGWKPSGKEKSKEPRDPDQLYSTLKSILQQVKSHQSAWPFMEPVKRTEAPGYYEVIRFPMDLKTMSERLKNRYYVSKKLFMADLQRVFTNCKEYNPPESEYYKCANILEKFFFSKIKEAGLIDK
# T1 sequence (Q09472 whole entry, the tested form may be a part): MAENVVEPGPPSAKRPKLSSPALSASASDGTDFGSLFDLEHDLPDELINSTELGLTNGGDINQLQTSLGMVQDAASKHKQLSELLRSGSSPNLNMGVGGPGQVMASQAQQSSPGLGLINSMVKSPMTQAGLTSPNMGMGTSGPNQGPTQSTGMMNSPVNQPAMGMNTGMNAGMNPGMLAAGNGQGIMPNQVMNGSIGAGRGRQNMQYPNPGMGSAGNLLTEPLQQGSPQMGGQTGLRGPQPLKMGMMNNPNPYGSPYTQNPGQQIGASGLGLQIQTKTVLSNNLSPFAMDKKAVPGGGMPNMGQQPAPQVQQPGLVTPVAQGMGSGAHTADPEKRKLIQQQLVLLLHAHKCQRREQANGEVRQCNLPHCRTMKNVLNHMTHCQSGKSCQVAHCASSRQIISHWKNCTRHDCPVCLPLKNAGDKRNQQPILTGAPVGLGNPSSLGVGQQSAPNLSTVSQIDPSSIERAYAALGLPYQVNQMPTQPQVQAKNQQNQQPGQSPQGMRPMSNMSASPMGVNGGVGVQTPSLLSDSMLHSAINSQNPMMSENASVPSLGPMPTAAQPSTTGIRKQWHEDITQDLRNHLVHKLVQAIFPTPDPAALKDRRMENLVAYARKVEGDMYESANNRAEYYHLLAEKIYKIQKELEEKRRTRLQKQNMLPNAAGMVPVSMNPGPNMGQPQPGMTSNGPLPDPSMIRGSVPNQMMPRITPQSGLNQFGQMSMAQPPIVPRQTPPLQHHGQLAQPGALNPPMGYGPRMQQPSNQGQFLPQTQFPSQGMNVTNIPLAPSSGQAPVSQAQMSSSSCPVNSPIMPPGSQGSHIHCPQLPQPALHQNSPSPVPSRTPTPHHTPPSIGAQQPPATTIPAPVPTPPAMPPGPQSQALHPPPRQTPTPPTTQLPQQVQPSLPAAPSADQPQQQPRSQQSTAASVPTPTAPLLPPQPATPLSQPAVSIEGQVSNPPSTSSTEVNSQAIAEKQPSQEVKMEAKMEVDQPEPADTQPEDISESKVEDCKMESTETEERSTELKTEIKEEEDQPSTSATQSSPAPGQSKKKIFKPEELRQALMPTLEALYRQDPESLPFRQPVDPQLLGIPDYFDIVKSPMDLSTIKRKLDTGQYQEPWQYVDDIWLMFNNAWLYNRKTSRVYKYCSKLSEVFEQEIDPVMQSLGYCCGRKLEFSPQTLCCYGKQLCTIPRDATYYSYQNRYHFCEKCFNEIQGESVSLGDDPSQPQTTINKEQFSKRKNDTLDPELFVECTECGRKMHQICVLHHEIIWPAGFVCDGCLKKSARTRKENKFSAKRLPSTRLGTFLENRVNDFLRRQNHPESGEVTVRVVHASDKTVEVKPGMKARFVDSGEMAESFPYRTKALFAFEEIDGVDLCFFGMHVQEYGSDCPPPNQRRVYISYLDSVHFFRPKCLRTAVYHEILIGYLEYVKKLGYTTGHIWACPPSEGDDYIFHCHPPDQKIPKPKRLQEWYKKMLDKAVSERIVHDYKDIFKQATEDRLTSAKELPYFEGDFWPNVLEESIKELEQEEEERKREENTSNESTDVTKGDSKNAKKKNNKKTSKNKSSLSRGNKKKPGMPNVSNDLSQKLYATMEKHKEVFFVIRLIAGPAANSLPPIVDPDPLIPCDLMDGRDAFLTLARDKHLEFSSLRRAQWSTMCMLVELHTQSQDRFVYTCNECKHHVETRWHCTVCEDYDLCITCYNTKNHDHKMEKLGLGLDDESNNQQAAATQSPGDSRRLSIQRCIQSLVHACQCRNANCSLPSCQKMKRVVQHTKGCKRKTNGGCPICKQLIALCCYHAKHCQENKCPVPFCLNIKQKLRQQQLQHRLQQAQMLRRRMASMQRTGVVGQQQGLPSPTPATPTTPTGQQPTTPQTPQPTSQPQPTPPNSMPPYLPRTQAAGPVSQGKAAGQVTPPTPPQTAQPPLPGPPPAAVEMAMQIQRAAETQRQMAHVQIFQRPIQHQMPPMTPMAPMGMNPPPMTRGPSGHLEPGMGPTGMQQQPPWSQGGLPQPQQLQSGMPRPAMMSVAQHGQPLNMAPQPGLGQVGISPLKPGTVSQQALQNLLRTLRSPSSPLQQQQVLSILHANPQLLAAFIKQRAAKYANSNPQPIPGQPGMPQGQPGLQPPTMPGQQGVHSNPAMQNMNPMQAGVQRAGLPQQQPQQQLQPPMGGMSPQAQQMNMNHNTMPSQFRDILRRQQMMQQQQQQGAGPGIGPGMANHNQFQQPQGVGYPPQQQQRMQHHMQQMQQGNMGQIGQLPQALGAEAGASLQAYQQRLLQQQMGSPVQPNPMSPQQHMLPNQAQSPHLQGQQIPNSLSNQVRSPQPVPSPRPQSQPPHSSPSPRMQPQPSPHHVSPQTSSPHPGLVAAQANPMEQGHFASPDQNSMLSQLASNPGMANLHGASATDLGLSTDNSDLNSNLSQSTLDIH
Compound,Activity [1] [%],Kd [2] [µM],Activity [3] [%],Kd [4] [µM],Activity [5],Ki [6] [µM],Activity [7] [%],Activity [8] [%]
CC(C)=CC[C@H]1C[C@@]23C[C@@H](CC=C(C)C)C(C)(C)[C@@](CC=C(C)C)(C(=O)C(C(=O)c4ccc(O)c(O)c4)=C2OC1(C)C)C3=O [CAMBOGIN],50,5.9,75,1.1,Dose-dependent effect,3.9,,
C=C(C)[C@@H](CC=C(C)C)C[C@@]12C[C@@H](CC=C(C)C)C(C)(C)[C@@](CC=C(C)C)(C(=O)C(C(=O)c3ccc(O)c(O)c3)=C1O)C2=O [GARCINOL],,6.6,78,1.8,Dose-dependent effect,4.9,80,90
